KCNQ1 pot: potentiators or activators of KCNQ1 channel, primary screen, cell-based, thallium flux, high-throughput. Potassium voltage-gated channel subfamily KQT member 1 (Homo sapiens), P51787. CHO-K1 KCNQ1, thallium flux FluxOR fluorescence; stronger effect = higher value. B-score at 10 µM. 310,000 tested, 0.35% active. AID 2648, 2010;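 active = fluorescence ratio B-score, a plate-corrected score, at least three library SD, with initial intensity B-score within 5 SD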
Target sequence (P51787 whole entry, looked up): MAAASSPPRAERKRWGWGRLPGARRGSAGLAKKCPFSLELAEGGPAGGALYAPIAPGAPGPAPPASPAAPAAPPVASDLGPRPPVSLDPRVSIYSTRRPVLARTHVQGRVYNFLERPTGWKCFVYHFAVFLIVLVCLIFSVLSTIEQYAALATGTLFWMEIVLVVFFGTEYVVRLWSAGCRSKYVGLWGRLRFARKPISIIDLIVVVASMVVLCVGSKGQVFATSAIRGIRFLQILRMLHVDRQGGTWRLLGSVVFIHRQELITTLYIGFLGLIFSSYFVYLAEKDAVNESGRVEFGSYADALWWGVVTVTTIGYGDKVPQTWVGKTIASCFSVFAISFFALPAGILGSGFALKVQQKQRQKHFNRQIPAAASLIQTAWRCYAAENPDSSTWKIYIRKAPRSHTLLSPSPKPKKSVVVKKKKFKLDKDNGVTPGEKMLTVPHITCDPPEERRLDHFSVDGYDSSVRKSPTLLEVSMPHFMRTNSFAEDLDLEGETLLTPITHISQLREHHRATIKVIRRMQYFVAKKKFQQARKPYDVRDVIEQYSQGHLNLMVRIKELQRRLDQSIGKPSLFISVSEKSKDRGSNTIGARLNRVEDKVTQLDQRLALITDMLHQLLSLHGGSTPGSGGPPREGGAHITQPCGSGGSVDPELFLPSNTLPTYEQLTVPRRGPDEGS
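Doses: Single concentration per compound, DMSO matched to controls | Test system: KCNQ1-transfected CHO-K1 cells | Timing: 90 min dye loading and 20 min compound exposure, both at room temperature | Measured by: Kinetic FluxOR thallium fluorescence, 10-s 1-Hz baseline, 110-s post-stimulus read | Medium: Assay buffer with matched DMSO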
hERG protect: hERG rescue from dofetilide block, primary screen, cell-based, CHO-hERG, FluxOR thallium flux, dofetilide IC70; activation (rescue from dofetilide block), less the hit threshold, % at 10 µM; AID 1511, 2009; 310,000 tested, 0.51% active; dofetilide IC70 present;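 active = activation above the mean of controls blocked by dofetilide plus 5 SD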;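 note: thallium influx through hERG after potassium depolarization seen as dye fluorescence rise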
KCNQ1 block: inhibitors of human KCNQ1 channel, primary screen, cell-based, thallium flux, high-throughput | Potassium voltage-gated channel subfamily KQT member 1 (Homo sapiens), P51787 | CHO-K1 KCNQ1, FluxOR thallium flux fluorescence; stronger effect = higher value | B-score at 10 µM | 310,000 tested, 1.3% active | AID 2642, 2010;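 active = compounds whose thallium flux B-score, printed positive for inhibition, exceeds three library SD while starting fluorescence stays within three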;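 note: channel opened by potassium depolarization with thallium stimulus after 20 min compound exposure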
KCNK3 inh: human KCNK3 channel inhibitors, primary screen, CHO cells, FluxOR thallium flux, B-score; Potassium channel subfamily K member 3 (Homo sapiens), O14649; FluxOR fluorescence; stronger effect = lower value; B-score at 10 µM; 340,000 tested, 0.84% active; AID 602410, 2012;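 active = B-score under library mean minus 4 SD, starting fluorescence ratio at most library mean plus 5 SD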;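 note: more negative B-score means stronger inhibition of thallium flux through KCNK3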
KCNK9 block: KCNK9 potassium channel inhibitors, primary screen, HEK293 cells, thallium flux. FluxOR thallium flux fluorescence; stronger effect = lower value. B-score at 10 µM. AID 488922, 2010. 310,000 tested, 1.2% active. Potassium channel subfamily K member 9 (Homo sapiens), Q9NPC2;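 active = ratio B-score over 3 SD below the library mean, with starting fluorescence within 5 SD of its mean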;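 note: negative B-score means less thallium flux so channel inhibition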
KCNK9 inh conf: KCNK9 potassium channel inhibitors, confirmation, HEK293 cells, thallium flux, duplicate; shares compounds with KCNK9 block; AID 492992, 2010; FluxOR thallium flux fluorescence; 4,900 tested, 43% active; inhibition, % at 10 µM;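 active = thallium signal inhibited by more than 5 SD of the compound-free buffer control wells, on both duplicate plates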
Kir2-1 spec: mouse Kir2.1 channel inhibition, confirmation, selectivity assay for KCNK9 modulator project, cell-based, HEK293, thallium flux | shares compounds with KCNK9 block | Kir2.1 cells, FluxOR thallium flux fluorescence | inhibition, % at 10 µM | 4,900 tested, 4% active | AID 492993, 2010;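 active = thallium signal drop more than 5 SD beyond the mean of the no-compound control wells, seen in both duplicate plates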;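 note: signal is fluorescence rise after thallium addition divided by baseline fluorescence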
HEK293 Tl ctr: thallium flux in non-induced HEK293 cells, confirmation, counter-screen for KCNK9 inhibitor project, cell-based, second counter screen, non-induced KCNK9-HEK293; 4,900 tested, 40% active; FluxOR thallium flux; shares compounds with KCNK9 block; inhibition, % at 10 µM;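 active = thallium signal drop beyond 5 SD of the untreated control mean, on both duplicate plates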
Hits are given with their value; – = inactive; · = not tested or not shown. Most compounds without a hit are left out; they make up all but 3.1% or so of the library.

SMILES	KCNQ1 pot	hERG protect	KCNQ1 block	KCNK3 inh	KCNK9 block	KCNK9 inh conf	Kir2-1 spec	HEK293 Tl ctr
CC(/C=C1\SC(=S)N(C(C(=O)O)C(C)C)C1=O)=C\c1ccccc1 (configuration not stated)	–	–	–	–	–	–	–	–
O=C(Oc1ccccc1)c1cccc2cccc(C(=O)Oc3ccccc3)c12	–	–	–	–	-9.2	42%	–	26%
CCOC(=O)c1cnc(-n2nc(C)cc2C)nc1NNc1ncc(-c2ccccc2)cn1	–	–	–	·	–	·	·	·
CCSc1nnc(NC(=O)c2c(-c3ccccc3Cl)noc2C)s1	–	–	–	–	–	·	·	·
COc1ccccc1C(=O)N1c2ccccc2Sc2ccccc21	–	–	–	–	-13.6	54.0%	–	42.0%
COC(=O)c1cc2c(ccn2-c2ccc(F)cc2)n1Cc1ccc(C#N)cc1	–	–	–	–	-9.5	38%	–	32%
CSc1ncccc1C(=O)N1CCN(S(=O)(=O)c2ccc(F)cc2)CC1	–	–	–	–	–	·	·	·
O=C(N/N=C\c1ccc(F)cc1)c1ccc(Cn2cc(Br)c([N+](=O)[O-])n2)o1	–	–	–	–	-12	50%	–	–
CSc1ccccc1NC(=S)Nc1cccc(C(F)(F)F)c1	–	–	–	–	–	·	·	·
CCc1nc(N(CC)CC)c2oc3ccccc3c2n1	–	–	–	–	–	·	·	·
COCCN(Cc1nc(C(c2ccccc2)c2ccccc2)no1)C(C)C	–	–	–	–	-8.7	–	–	–
COc1cc(OC)c(CN2CCN(c3ccc(F)cc3)CC2)cc1Br	–	–	–	–	–	–	–	–
O=C(Nc1cccc(-n2cnnn2)c1)c1ccncc1	–	–	–	–	–	·	·	·
Cc1cc(S(=O)(=O)NCc2ccccc2)ccc1OCC(=O)NCc1ccncc1	–	–	–	–	–	·	·	·
COc1cc(COc2ccc3c(C)c(Cc4ccccc4)c(=O)oc3c2)cc(OC)c1OC	–	–	–	–	–	–	–	–
Cc1cccc(N2CCN(Cc3nc(-c4cccc(Oc5ccccc5)c4)oc3C)CC2)n1	–	–	–	–	–	–	–	–
NS(=O)(=O)c1ccc(NC(=S)Nc2ccn(Cc3cccc4ccccc34)n2)cc1	–	–	–	–	–	–	–	–
O=C(CSc1nc2ccccc2s1)NCc1cc([N+](=O)[O-])ccc1O	–	–	–	–	–	·	·	·
Cc1ccccc1C(=O)N1CCN(c2ccc(NC(=O)c3ccc([N+](=O)[O-])o3)cc2)CC1	–	–	–	–	–	·	·	·
COc1ccc(OC)c(NC(=O)CCCCCn2nnc3ccccc3c2=O)c1	–	–	–	–	–	·	·	·
Cc1noc(C)c1CSCC(=O)Nc1nc2ccc(S(C)(=O)=O)cc2s1	–	–	–	–	–	·	·	·
O=C(c1ccco1)N1CCCC(Nc2ccc3c(c2)OCCO3)C1 (configuration not stated)	–	–	–	–	–	·	·	·
Cc1noc(C)c1NC(=O)N(C)C[C@@H]1Oc2ccc(NC(=O)CCC(F)(F)F)cc2CC(=O)N([C@@H](C)CO)C[C@@H]1C	·	·	·	–	·	·	·	·
N#Cc1nc(Cc2ccccc2)oc1N1CCC(C(N)=O)CC1	–	–	–	–	–	·	·	·
COc1cc(C)c(NC(=O)C(=S)NCc2ccccc2)cc1C	–	–	–	–	–	–	–	27%
SMILES	KCNQ1 pot	hERG protect	KCNQ1 block	KCNK3 inh	KCNK9 block	KCNK9 inh conf	Kir2-1 spec	HEK293 Tl ctr
COc1ccc(NC(=O)N(CCc2ccccc2)Cc2cc3c(C)cc(C)cc3[nH]c2=O)cc1	–	–	–	–	–	–	–	–
COC(=O)c1cc2ccsc2n1Cc1nc(-c2ccc(OC)cc2)oc1C	–	–	–	–	-8.4	40%	–	52%
Nc1nc(Nc2ccc(Cl)cc2)nc(NCc2ccco2)c1[N+](=O)[O-]	–	–	–	–	–	·	·	·
O=C(CCCSc1ccc(Cl)cc1)Nc1ccccc1O	–	–	9	–	–	–	–	–
N#Cc1nc(COc2ccccc2F)oc1N1CCCCCC1	·	·	·	–	·	·	·	·
Cc1oc2cc3oc(=O)c(CCC(=O)NCCN4CCOCC4)c(C)c3cc2c1C	–	–	–	–	–	·	·	·
COc1ccccc1CN1CCN(S(=O)(=O)c2ccccc2)CC1	–	–	–	–	–	–	–	–
Cc1cccc2sc(NNC(=O)c3cc(=O)c4ccccc4o3)nc12	–	–	–	–	–	–	–	–
COc1ccc(C(=O)Nc2ncc(C)s2)cc1S(=O)(=O)N1CCOCC1	·	·	·	–	·	·	·	·
Cc1ccc2nc(COC(=O)c3cnccn3)cc(=O)n2c1	·	·	·	–	·	·	·	·
CC(/C=N/Nc1nc(N2CCCCC2)nc(N2CCCCC2)n1)=C\c1ccccc1	–	–	–	–	-12	55%	–	27%
CCc1ccc(N2CC(C(=O)Nc3ccc4c(c3)OCCO4)CC2=O)cc1 (configuration not stated)	–	–	–	–	–	·	·	·
CC(=O)Nc1c2c3c(cccc3n(C)c1=O)C(=O)c1ccccc1-2	–	–	–	–	–	·	·	·
O=C(CN1C(=O)NC2(CCCCCCC2)C1=O)Nc1cccc(Br)c1	·	·	·	–	·	·	·	·
COc1cccc(CNS(=O)(=O)c2c(C)[nH]c(C)c2C(=O)N2CCCC2)c1	–	–	–	–	–	·	·	·
Cc1c(Cl)cccc1-n1c(SCC(=O)N2CCC(C(=O)O)CC2)nnc1-c1ccncc1	–	–	–	–	–	·	·	·
O=[N+]([O-])c1cc(/C=N/OCc2c(Cl)cccc2Cl)ccc1N1CCOCC1	–	–	–	–	–	–	–	–
CC(C)C[C@H](NC(=O)OC(C)(C)C)C(=O)N/N=C/C1=Cc2ccccc2OC1C (some centres not stated)	–	–	–	–	-11	68%	–	32%
COc1ccc(-c2cc(=O)n(-c3ccc([N+](=O)[O-])cc3)[nH]2)cc1	–	–	–	–	–	–	–	–
CCc1cc2c(CN3CCN(Cc4ccccc4)CC3)cc(=O)oc2cc1O	–	–	–	–	–	·	·	·

Assay outcomes from PubChem BioAssay.
